Assay results reported in ChEMBL document CHEMBL1127480, “Evaluation of a vitamin-cloaking strategy for oligopeptide therapeutics: biotinylated HIV-1 protease inhibitors” (J Med Chem, 1994).
Calls of active or inactive are those of the source. The rule behind the calls is not given here.

Columns and labels:
CV-1 [1] = experiment: Inhibition of p24 expression was measured at 1 uM using vVK/CV-1 assay; type: functional, Cercopithecidae; conditions: Chlorocebus aethiops
[2] = target: Human immunodeficiency virus type 1 protease (Human immunodeficiency virus 1, UniProt Q72874); experiment: In vitro inhibitory activity against […]
[3] = Inhibition of p24 expression in HIVD34-infected PBMC assay on day 4 at concentration of 4 nM; type: functional; conditions: Homo sapiens, 96 h
[4] = Inhibition of p24 expression in HIVD34-infected PBMC assay on day 4 at concentration of 40 nM; type: functional; conditions: Homo sapiens, 96 h
[5] = Inhibition of viral RNA in HIVD34-infected PBMC assay on day 4 at concentration of 4 nM; type: functional; conditions: Homo sapiens, 96 h
[6] = Inhibition of viral RNA in HIVD34-infected PBMC assay on day 4 at concentration of 40 nM; type: functional; conditions: Homo sapiens, 96 h
CV-1 [7] = experiment: Inhibition of p24 expression was measured at 1 uM using vaccinia virus vVK/CV-1 assay; Inactive; type: functional, cell-based; conditions: Cercopithecidae
Caco-2 [8] = experiment: % control value in caco-2-cell monolayer; type: functional, Homo sapiens; parameters: concentration or dose not given beside the values
In short: (§1)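 Caco-2 monolayers (passage 25) on Transwell inserts, equilibrated 30 min in HBSS with 25 mM glucose, 10 mM Hepes pH 7.35 at 37 °C. Apical side given 10 nM [3H]biotin alone or with 300 μM unlabeled biotin or conjugate (final MeOH 1–5%). Basolateral samples taken over time; [3H]mannitol integrity marker; Student's t-test; triplicate determinations.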

[9] = Inhibition of p24 expression in PBMC assay on day 4 at concentration of 100 nM; type: functional; conditions: Homo sapiens, 96 h
[10] = Inhibition of viral RNA in HIVD34-infected PBMC assay on day 4 at concentration of 10 nM; type: functional; conditions: Homo sapiens, 96 h
[11] = Inhibition of viral RNA in PBMC assay on day 4 at concentration of 100 nM; type: functional; conditions: Homo sapiens, 96 h
[12] = p24 expression was measured by PBMC assay on day 4 at concentration of 10 nM; type: functional; conditions: Homo sapiens, 96 h
[13] = p24 expression was measured by PBMC assay on day 4 at concentration of 1 nM; type: functional; conditions: Homo sapiens, 96 h
Caco-2 [14] = experiment: Effect on the apical to basolateral transport of [3H]biotin in caco-2-cell monolayer; type: functional, Homo sapiens; in short: as §1
[15] = Inhibition of viral RNA in HIVD34-infected PBMC assay on day 4 at concentration of 1 nM; type: functional; conditions: Homo sapiens, 96 h
CV-1 [16] = experiment: Inhibition of p24 expression was measured at 1 uM using vVK/CV-1 assay; Inactive; type: functional, cell-based; conditions: Cercopithecidae
[17] = Inhibition of p24 expression in HIVD34-infected PBMC assay on day 4 at concentration of 100 nM; type: functional; conditions: Homo sapiens, 96 h
[18] = Inhibition of p24 expression in HIVD34-infected PBMC assay on day 4 at concentration of 10 nM; type: functional; conditions: Homo sapiens, 96 h
[19] = Inhibition of viral RNA in HIVD34-infected PBMC assay on day 4 at a concentration of 100 nM; type: functional; conditions: Homo sapiens, 96 h
[20] = Inhibition of p24 expression in HIVD34-infected PBMC assay on day 4 at concentration of 1 nM; type: functional; conditions: Homo sapiens, 96 h

Compound	inhibition at 1 µM (CV-1 [1]) [%]	Ki [2] [nM]	Control (Caco-2 [8]) [%]	Transport (Caco-2 [14])	other results
CC[C@@H](C)[C@H](NC(=O)[C@H](C(C)C)[C@@H](O)[C@H](O)[C@H](CC1CCCCC1)NC(=O)c1ccccc1SCCCCC[C@@H]1SCC2NC(=O)NC21)C(=O)NCCc1scnc1C (some centres undefined)	34	4	–	–	–
CC[C@@H](C)[C@H](NC(=O)[C@H](C(C)C)[C@@H](O)[C@H](O)[C@H](CC1CCCCC1)NC(=O)c1ccccc1SCCCCC[C@@H]1SCC2NC(=O)NC21)C(=O)NCc1ccccn1 (some centres undefined)	–	53	–	–	–
Cc1cn([C@H]2C[C@H](N=[N+]=[N-])[C@@H](CO)O2)c(=O)[nH]c1=O [ZIDOVUDINE]	–	–	–	–	inhibition at 0.004 µM [3]: 2%; inhibition at 0.04 µM [4]: 81%; inhibition at 0.004 µM [5]: 0%; inhibition at 0.04 µM [6]: 90%
CC[C@@H](C)[C@@H](CNC(=O)CCCC[C@@H]1SC[C@@H]2NC(=O)NC21)NC(=O)[C@H](C(C)C)[C@@H](O)[C@H](O)[C@H](CC1CCCCC1)NC(=O)c1ccccc1OCCOc1ccccc1 (some centres undefined)	–	> 100	–	–	inhibition (CV-1 [7]): inactive
CC[C@@H](C)[C@H](NC(=O)[C@H](C(C)C)[C@@H](O)[C@H](O)[C@H](CC1CCCCC1)NC(=O)c1ccccc1OCCCCC[C@@H]1SC[C@H]2NC(=O)N[C@@H]12)C(=O)NCc1ccccn1	24	10	85	15.8 pM min-1 (mg of protein)-1	inhibition at 0.1 µM [9]: 83%; inhibition at 0.01 µM [10]: 10%; inhibition at 0.1 µM [11]: 17%; inhibition at 0.01 µM [12]: 5%; inhibition at 0.001 µM [13]: 2%; inhibition at 0.001 µM [15]: 15%
O=C(O)CCCC[C@@H]1SC[C@@H]2NC(=O)N[C@@H]21 [BIOTIN]	–	–	0	0 pM min-1 (mg of protein)-1	–
CC[C@@H](C)[C@H](NC(=O)[C@H](C(C)C)[C@@H](O)[C@H](O)[C@H](CC1CCCCC1)NC(=O)CCCCCNC(=O)CCCC[C@@H]1SCC2NC(=O)N[C@@H]21)C(=O)NCc1ccccn1 (some centres undefined)	–	20	111	20.6 pM min-1 (mg of protein)-1	inhibition (CV-1 [16]): inactive
CC[C@H](C)[C@H](NC(=O)[C@H](C(C)C)[C@@H](O)[C@H](O)[C@H](CC1CCCCC1)NC(=O)[C@H](Cc1c[nH]cn1)NC(=O)COc1cccc2ccccc12)C(=O)NCc1ccccn1	> 80	< 1	–	–	inhibition at 0.1 µM [17]: 95%; inhibition at 0.01 µM [18]: 82%; inhibition at 0.1 µM [19]: 98%; inhibition at 0.01 µM [10]: 80%; inhibition at 0.001 µM [20]: 38%; inhibition at 0.001 µM [15]: 30%
CC[C@@H](C)[C@H](NC(=O)[C@H](C(C)C)[C@@H](O)[C@H](O)[C@H](CC1CCCCC1)NC(=O)CCCC[C@@H]1SCC2NC(=O)N[C@@H]21)C(=O)NCc1ccccn1 (some centres undefined)	9	45	129	24.1 pM min-1 (mg of protein)-1	–
CC[C@@H](C)[C@H](NC(=O)[C@H](C(C)C)[C@@H](O)[C@H](O)[C@H](CC1CCCCC1)NC(=O)[C@@H](NC(=O)CCCC[C@H]1SC[C@H]2NC(=O)NC21)C(C)C)C(=O)NCc1ccccn1 (some centres undefined)	26	< 4	122	22.7 pM min-1 (mg of protein)-1	inhibition at 0.01 µM [18]: 11%; inhibition at 0.1 µM [9]: 89%; inhibition at 0.01 µM [10]: 22%; inhibition at 0.1 µM [11]: 69%; inhibition at 0.001 µM [20]: 7%; inhibition at 0.001 µM [15]: 18%
CC[C@@H](C)[C@H](NC(=O)[C@H](C(C)C)[C@@H](O)[C@H](O)[C@H](CC1CCCCC1)NC(=O)CCCC[C@@H]1SCC2NC(=O)NC21)C(=O)NCCc1scnc1C (some centres undefined)	15	130	–	–	–
